Assay results: ChEMBL document CHEMBL2396513, “Falcipain-2 inhibition by suramin and suramin analogues” (Bioorg Med Chem, 2013)
Activity calls are given as the source filed them. The rule behind the calls is not given here.

Tested on: Plasmodium falciparum
Assay: Binding affinity to Plasmodium falciparum falcipain-2 at 1:1 compound to protein molar ratio by isothermal titration assay
How it was run: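 Recombinant mature falcipain-2 domain (241 aa, E. coli-expressed, Ni-column purified, refolded), 5 µM in 100 mM sodium acetate pH 5.5, 5% glycerol, 10 mM DTT; suramin added stepwise from stock in same buffer. Intrinsic tryptophan fluorescence read at ex 295/em 340 nm; maximum dilution 10%, with fluorescence and protein concentration corrected. Stoichiometry taken from inflection of first-derivative titration curve.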

Row | Activity | Compound
1 | Active | CC1=CCC(C(=O)/N=C2\CC=C(S(=O)(=O)O)c3cc(S(=O)(=O)O)cc(S(=O)(=O)O)c32)=C/C1=N/C(=O)C1=CC=C/C(=N\C(=O)/N=C2\C=CC=C(C(=O)/N=C3/CC(C(=O)/N=C4\CC=C(S(=O)(=O)O)c5cc(S(=O)(=O)O)cc(S(=O)(=O)O)c54)=CC=C3C)C2)C1

Tested on: not listed separately
Assay: Inhibition of Plasmodium falciparum falcipain-2 peptidolytic activity using Z-Phe-Arg-AMC as substrate measured over 30 mins by spectrofluorimetric analysis
How it was run: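 Recombinant falcipain-2 at 20 nM in 100 mM sodium acetate, 10 mM DTT, 10% glycerol, pH 5.5, with 50 µM Z-Phe-Arg-AMC and varying inhibitor concentrations. AMC release followed continuously (ex 355/em 460 nm) over 30 min at 23 ± 2 °C. IC50 from percent activity versus inhibitor concentration fitted to four-parameter logistic; at least three independent experiments.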

Row | Compound | IC50 [nM]
2 | O=C(Nc1cccc(C(=O)Nc2cc(C(=O)Nc3ccc(S(=O)(=O)O)c4cc(S(=O)(=O)O)cc(S(=O)(=O)O)c34)ccc2Cl)c1)Nc1cccc(C(=O)Nc2cc(C(=O)Nc3ccc(S(=O)(=O)O)c4cc(S(=O)(=O)O)cc(S(=O)(=O)O)c34)ccc2Cl)c1 | 78
3 | COCc1ccc(C(=O)Nc2ccc(S(=O)(=O)O)c3cc(S(=O)(=O)O)cc(S(=O)(=O)O)c23)cc1NC(=O)c1cccc(NC(=O)Nc2cccc(C(=O)Nc3cc(C(=O)Nc4ccc(S(=O)(=O)O)c5cc(S(=O)(=O)O)cc(S(=O)(=O)O)c45)ccc3COC)c2)c1 | 60
4 | CC1=CCC(C(=O)/N=C2\CC=C(S(=O)(=O)O)c3cc(S(=O)(=O)O)cc(S(=O)(=O)O)c32)=C/C1=N/C(=O)C1=CC=C/C(=N\C(=O)/N=C2\C=CC=C(C(=O)/N=C3/CC(C(=O)/N=C4\CC=C(S(=O)(=O)O)c5cc(S(=O)(=O)O)cc(S(=O)(=O)O)c54)=CC=C3C)C2)C1 | 95
5 | O=C(Nc1cccc(C(=O)Nc2ccc(S(=O)(=O)O)cc2S(=O)(=O)O)c1)Nc1cccc(C(=O)Nc2ccc(S(=O)(=O)O)cc2S(=O)(=O)O)c1 | 98
6 | CC(C)c1ccc(C(=O)Nc2ccc(S(=O)(=O)O)c3cc(S(=O)(=O)O)cc(S(=O)(=O)O)c23)cc1NC(=O)c1cccc(NC(=O)Nc2cccc(C(=O)Nc3cc(C(=O)Nc4ccc(S(=O)(=O)O)c5cc(S(=O)(=O)O)cc(S(=O)(=O)O)c45)ccc3C(C)C)c2)c1 | 111

Continued by falling IC50, values first:

Row | IC50 [nM] | Compound
7 | 167 | O=C(Nc1cccc(C(=O)Nc2ccc(S(=O)(=O)O)c3cc(S(=O)(=O)O)cc(S(=O)(=O)O)c23)c1)Nc1cccc(C(=O)Nc2ccc(S(=O)(=O)O)c3cc(S(=O)(=O)O)cc(S(=O)(=O)O)c23)c1
8 | 80 | CCc1ccc(C(=O)Nc2ccc(S(=O)(=O)O)c3cc(S(=O)(=O)O)cc(S(=O)(=O)O)c23)cc1NC(=O)c1cccc(NC(=O)Nc2cccc(C(=O)Nc3cc(C(=O)Nc4ccc(S(=O)(=O)O)c5cc(S(=O)(=O)O)cc(S(=O)(=O)O)c45)ccc3CC)c2)c1
9 | 67 | COc1ccc(C(=O)Nc2ccc(S(=O)(=O)O)c3cc(S(=O)(=O)O)cc(S(=O)(=O)O)c23)cc1NC(=O)c1cccc(NC(=O)Nc2cccc(C(=O)Nc3cc(C(=O)Nc4ccc(S(=O)(=O)O)c5cc(S(=O)(=O)O)cc(S(=O)(=O)O)c45)ccc3OC)c2)c1
10 | 62 | O=C(Nc1cccc(C(=O)Nc2cc(C(=O)Nc3ccc(S(=O)(=O)O)c4cc(S(=O)(=O)O)cc(S(=O)(=O)O)c34)ccc2-c2ccccc2)c1)Nc1cccc(C(=O)Nc2cc(C(=O)Nc3ccc(S(=O)(=O)O)c4cc(S(=O)(=O)O)cc(S(=O)(=O)O)c34)ccc2-c2ccccc2)c1
11 | 42 | O=C(Nc1cccc(C(=O)Nc2cc(C(=O)Nc3ccc(S(=O)(=O)O)c4cc(S(=O)(=O)O)cc(S(=O)(=O)O)c34)ccc2F)c1)Nc1cccc(C(=O)Nc2cc(C(=O)Nc3ccc(S(=O)(=O)O)c4cc(S(=O)(=O)O)cc(S(=O)(=O)O)c34)ccc2F)c1
12 | 36 | O=C(Nc1cccc(C(=O)Nc2cccc(C(=O)Nc3ccc(S(=O)(=O)O)c4cc(S(=O)(=O)O)cc(S(=O)(=O)O)c34)c2)c1)Nc1cccc(C(=O)Nc2cccc(C(=O)Nc3ccc(S(=O)(=O)O)c4cc(S(=O)(=O)O)cc(S(=O)(=O)O)c34)c2)c1

Tested on: Plasmodium falciparum
Assay: Inhibition of Plasmodium falciparum falcipain-2 hemoglobinase activity at 200 nM after 90 mins by Coomassie Blue R-250 staining-based densitometric analysis
How it was run: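 Human hemoglobin 0.1 mg/ml digested by 20 nM recombinant falcipain-2 in 100 mM sodium acetate, 10 mM DTT, 10% glycerol, pH 5.5, with or without compound, 37 °C for 90 min. Quenched with denaturing SDS sample buffer, products run on 15% SDS-PAGE, Coomassie-stained, and remaining hemoglobin quantified by densitometry.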

Row | inhibition | Compound
13 | Active | CC1=CCC(C(=O)/N=C2\CC=C(S(=O)(=O)O)c3cc(S(=O)(=O)O)cc(S(=O)(=O)O)c32)=C/C1=N/C(=O)C1=CC=C/C(=N\C(=O)/N=C2\C=CC=C(C(=O)/N=C3/CC(C(=O)/N=C4\CC=C(S(=O)(=O)O)c5cc(S(=O)(=O)O)cc(S(=O)(=O)O)c54)=CC=C3C)C2)C1
